# This is a sample that favours compounds with a hit; in the whole collection about 4.7% have one here.
# MT1-MMP act inh = blockers of MT1-MMP proenzyme processing, primary screen, HT1080 RFP-PRO-GFP cells, GFP/RFP fluorescence; GFP/RFP ratio change, % at 20 µM; 0.061% of 360,000 active; GFP/RFP ratio fluorescence, overnight; percent of plate control window, DMSO zero; Matrix metalloproteinase-14 (Homo sapiens), P50281; AID 651647, 2012;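 active means GFP/RFP ratio change of at least 30% with cell ATP level not reduced by more than half and red fluorescence within 50% of control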
#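 Test system: HT1080 cells expressing an RFP-PRO-GFP fluorescent reporter construct / Compound dosing: single-point 20 µM compound, 1% DMSO / Schedule: cells overnight before dosing, compound overnight, 37 °C, 5% CO2 / Evaluation: GFP/RFP fluorescence ratio / Control set: DMSO and RFP-L50D-GFP cell wells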
# ADAM17 inh = ADAM17 inhibitors, primary screen, biochemical, QFRET. inhibition, % at 6.95 µM. 0.83% of 370,000 active. recombinant ADAM17, EDANS/DABCYL FRET peptide cleavage. AID 720648, 2013. Disintegrin and metalloproteinase domain-containing protein 17 (Homo sapiens), P78536;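 active means inhibition above the mean of compounds lying between control limits plus 3 SD, set per campaign, cut at about 8.5% in these data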;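 further: 0% = DMSO-only wells as the low control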
# Target sequence (P78536 215-824 limits assumed): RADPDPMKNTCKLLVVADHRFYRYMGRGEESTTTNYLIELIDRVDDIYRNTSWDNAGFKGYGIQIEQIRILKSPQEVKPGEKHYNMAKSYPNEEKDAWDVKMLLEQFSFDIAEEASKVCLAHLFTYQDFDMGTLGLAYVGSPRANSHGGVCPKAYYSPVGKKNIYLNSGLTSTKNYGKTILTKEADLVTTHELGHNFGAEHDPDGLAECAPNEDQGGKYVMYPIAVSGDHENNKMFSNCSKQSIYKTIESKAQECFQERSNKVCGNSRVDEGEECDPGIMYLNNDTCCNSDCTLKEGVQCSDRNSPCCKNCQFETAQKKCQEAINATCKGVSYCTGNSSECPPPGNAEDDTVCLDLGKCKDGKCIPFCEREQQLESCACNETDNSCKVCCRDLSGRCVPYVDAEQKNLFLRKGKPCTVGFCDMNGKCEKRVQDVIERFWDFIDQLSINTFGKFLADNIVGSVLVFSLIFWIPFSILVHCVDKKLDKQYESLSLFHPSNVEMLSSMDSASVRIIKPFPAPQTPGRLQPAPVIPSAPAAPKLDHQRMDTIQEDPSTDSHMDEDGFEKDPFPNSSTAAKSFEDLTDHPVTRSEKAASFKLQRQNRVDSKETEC
# GRIN3A LBD mod = binders of NR3A ligand-binding domain, primary screen, biophysical, differential scanning fluorimetry, uHTS; Glutamate receptor ionotropic, NMDA 3A (GRIN3A) ligand-binding domain; NR3A LBD differential scanning fluorimetry, Tm shift; 0% = protein alone, 100% = glycine-bound protein; Tm shift relative to glycine control, % at 25 µM; 2.5% of 340,000 active; AID 1259313, 2017;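 active means melting temperature shift of at least 10% of the positive control shift, at one fixed dose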
# SKN-1 block = suppressors of acrylamide-induced Pgst-4::GFP reporter in worms, primary screen, SKN-1 inhibitor project, whole organism, uHTS, GFP/RFP fluorescence ratio, strain VP596 | C. elegans VP596 Pgst-4::GFP/RFP ratio, 24 h | inhibition, % at 21.8 µM | 0.49% of 360,000 active | AID 624304, 2012;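 active means interference check ratio from 0.5 to 1.5 plus GFP to RFP signal ratio inhibition reaching or exceeding a fixed threshold, cut at about 30% in these data, passing the limit was not always enough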
# MPTP inh = mitochondrial permeability transition pore inhibitors, primary screen, biochemical, isolated mouse mitochondria, absorbance. Ca2+ swelling absorbance, 30 min. inhibition, % at 10 µM. 1.4% of 360,000 active;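 active means inhibition of 50% or more, scaled per plate between neutral and stimulator controls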;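 further: 0% = DMSO wells given calcium and 100% = 1 mM EGTA wells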
# ADAM10 inh = human ADAM10 inhibitors, primary screen, biochemical, QFRET, HTS. inhibition, % at 7 µM. AID 720582, 2013. 0.62% of 370,000 active. recombinant ADAM10, EDANS/DABCYL FRET peptide cleavage, 3 h;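 active means inhibition above a per-campaign cutoff equal to the mean of compounds falling between control-based bounds plus 3 SD, cut at about 20% in these data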;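 further: 0% = DMSO wells while the 100% control is not disclosed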
# An asterisk follows results filed as active; i = inactive; x = no result given.
SMILES,MT1-MMP act inh,ADAM17 inh,GRIN3A LBD mod,SKN-1 block,MPTP inh,ADAM10 inh
O=C(NCc1ccncc1)C(=O)NC1CC1,4.8,-5.8,-1.1,1.4,0.3,-12.3
O=C(/C=C/c1ccccc1)/C=C/c1ccccc1,1.0,-2.2,6.4,80.9*,-0.7,-9.6
Cc1[nH]n(C(N)=S)c(=O)c1N=Nc1cccc(Cl)c1,5.6,-4.2,9.8,11.2,-0.8,-6.6
COc1ccc(CC(=O)NCc2nn(-c3ccccc3)nc2C)cc1OC,-0.7,-3.2,-1.2,4.2,-0.7,3.9
Cc1ccccc1OCCC(=O)OCC(=O)Nc1ccc(C)c(S(=O)(=O)N2CCCCC2)c1,-0.6,8.0,x,7.5,-0.1,18.2
O=C(Nc1cccc(-c2csc(Nc3ccc(Cl)cc3)n2)c1)c1cc([N+](=O)[O-])cc(C(F)(F)F)c1,5.2,0.3,20.1*,23.5,7.4,0.0
O=C(Cn1c(-c2ccccc2)noc1=O)Nc1ccc(S(=O)(=O)N2CCOCC2)cc1,-1.3,-0.1,-2.5,14.2,1.3,6.8
O=C1CC(N2CCN(S(=O)(=O)c3ccccc3)CC2)C(=O)N1c1ccccc1 (centres undefined),-1.7,-5.1,-1.0,-2.8,8.9,-3.9
COCCN(C(=O)CCC(=O)Nc1nccs1)C(C(=O)NC(C)(C)C)c1ccc(C)cc1 (centres undefined),1.5,0.6,-0.4,-3.8,-0.1,1.5
O=C(/C=C/c1cccs1)c1ccc(Br)cc1,-2.7,6.5,0.1,37.2*,48.3,9.7
C[C@H](NC(=O)c1nc[nH]c1C(=O)NCc1ccc(CNC(=O)OC(C)(C)C)cc1)C(=O)OC(C)(C)C,6.9,4.0,-18.1,3.0,2.5,10.6
CC(C)c1ccc2[nH]c(O)c(N=NC(=O)c3cccc(S(=O)(=O)Nc4ccc(Cl)cc4)c3)c2c1,-0.1,-4.0,43.0*,-1.9,0.1,-3.7
Cc1onc(-c2c(F)cccc2Cl)c1C(=O)N1CCN(c2ncccn2)CC1,-0.7,-1.7,0.2,7.3,-0.9,-4.4
Cc1n[nH]c(=S)n1/N=C/c1ccc(OCc2ccc(Cl)cc2Cl)cc1,6.1,-0.6,-5.5,1.1,3.0,0.1
COc1cc2c(C#N)c(N3CCN(c4ccccc4OC)CC3)nc(N)c2c(N)n1,-4.9,-40.8,0.8,-5.0,1.5,-148.7
Cc1c(C#N)c(O)[nH]c(=O)c1N=Nc1ccc(Cl)c(C(=O)O)c1,0.4,-4.6,-0.5,26.4,-1.5,11.8
O=C(C1CCCCC1)N1CCCc2ccccc21,-4.9,-6.3,1.8,9.1,-1.7,-3.1
CCCCS/C(=C(/C#N)C(N)=O)c1cc2c([nH]1)CCCC2,-14.0,2.7,4.0,36.6*,10.9,8.5
Cc1ncc(CO)c(/C=N/Nc2ccc(C(F)(F)F)cn2)c1O,-15.7,-112.8,26.8*,7.3,0.5,-293.3
CCCCn1c(N)c(N(CC(C)C)C(=O)c2cccc(S(=O)(=O)N3CCCCCC3)c2)c(=O)[nH]c1=O,-0.3,1.9,0.9,0.4,-0.1,-6.0
O=C(CCCOc1ccc(Cl)cc1Cl)N/N=C/c1ccco1,-3.8,3.5,-4.8,2.1,1.8,1.6
FC(F)(F)c1ccccc1Cc1c(-c2ccccc2)nc2ccc(Br)cn12,1.6,-0.6,x,48.3*,1.3,2.8
CC/C(=C\c1ccc(N(C)C)cc1)c1ccncc1,-7.3,-5.1,-1.0,66.7*,0.8,-21.0
Cc1cccc(-n2nc3c(c2NC(=O)c2ccco2)CSC3)c1C,-16.4,9.1*,-4.8,6.5,3.9,16.2
Cc1cccc(C(=O)Oc2ccc(/C=N/NC(=O)c3ccc(O)cc3)cc2)c1,-2.7,-3.1,23.0*,15.1,-0.3,3.9
Cn1c(=O)c(NCCc2ccccc2)c2c3c(cccc31)C(=O)c1ccccc1-2,-66.8,-1.7,42.7*,46.4,0.7,5.6

# Compound activity from PubChem BioAssay.
